TbHK1 inh: Trypanosoma brucei hexokinase 1 inhibitors, primary screen, biochemical, G6PDH-coupled NADH absorbance, MLSCN library. recombinant TbHK1, G6PDH-coupled NADH A340. hexokinase 1 [Trypanosoma brucei]. inhibition, % at 10 µM. 0.11% of 220,000 active;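 active = inhibition of 50% or more in the single-dose primary screen; inactive = inhibition below 50%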
b-catenin transl: modulators of beta-catenin nuclear translocation, primary screen, imaging, HeLa cells, immunofluorescence, high-content. nuclear translocation activity, % at 5 µM. 0.3% of 190,000 active;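 active = nuclear translocation activity above 50% at 5 µM, with a well cell count of 50 or more; inconclusive = wells under 50 cells across six images, flagged as toxic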;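 also: per-cell ratio of nuclear to cytoplasmic median beta-catenin stain intensity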
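Read-out: Nuclear/cytoplasmic beta-catenin signal ratio, % activation | Assay system: Human HeLa cell line | Times: 24 h compound exposure at 37°C, 5% CO2 | Signal: Fluorescence imaging of beta-catenin antibody stain plus DAPI | Dosing: 5 µM primary, 0.02–20 µM confirmation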
MT stabilizer: microtubule stabilizers in HeLa cells, primary screen, imaging, high-content imaging; % tubulin-high responders, % at 10 µM; 0.83% of 200,000 active; HeLa tubulin immunostaining HCS, 24 h; share of cells brighter than vehicle mean+2SD;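 active = plate Z-score above 3 for both tubulin-high and condensed-nucleus cell shares, with cell loss under 80%, at 10 µM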;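 also: anti alpha tubulin signal scored within the nucleus-defined area of each cell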
Rad51 HR inh: human RAD51 strand exchange inhibitors, primary screen, biochemical, fluorescence. DNA repair protein RAD51 homolog 1 (Homo sapiens), Q06609. hRad51 DNA strand exchange, fluorescence dequenching. inhibition, % at 10 µM. 0.085% of 200,000 active;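 active = inhibition above 40% at the single screening dose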
Target sequence (Q06609 whole entry, looked up): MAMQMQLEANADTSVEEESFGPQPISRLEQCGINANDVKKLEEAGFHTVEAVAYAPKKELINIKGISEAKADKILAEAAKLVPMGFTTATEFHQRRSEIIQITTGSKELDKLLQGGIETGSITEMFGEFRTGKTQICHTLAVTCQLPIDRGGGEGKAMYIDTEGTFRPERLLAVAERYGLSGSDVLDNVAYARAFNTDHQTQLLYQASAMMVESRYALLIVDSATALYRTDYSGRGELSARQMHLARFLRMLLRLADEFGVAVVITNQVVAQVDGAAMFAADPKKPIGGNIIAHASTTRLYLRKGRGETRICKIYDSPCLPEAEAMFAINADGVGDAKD
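Assay system: Human Rad51 nucleoprotein filaments preassembled on unlabelled ssDNA | Reagent: Donor/quencher-labelled 47-bp dsDNA substrate | Doses: One concentration, 10 µM final | Times: 37 °C 15-min filament assembly, 30-min compound preincubation, 15-min exchange | Technique: Fluorescein emission 520 nm, excitation 485 nm | Benchmarks: Plate control and blank wells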
Dynein cargo inh: inhibitors of GR-EGFP nuclear translocation, primary screen, dynein cargo transport inhibitor project, imaging, high-content, 3617.4 mouse cells | z-score, hits read low | 0.47% of 220,000 active | test concentration mostly 20 µM; stimulated with dexamethasone, 1 µM; hits give low values;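 active = plate z-score of nuclear minus cytoplasmic receptor signal below a set negative limit, without overly bright fluorescence or cell loss, cut at about -3.5 in these data, passing the limit was not always enough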;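 also: z-score of nuclear minus cytoplasmic ring GR-EGFP intensity difference per well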
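Medium: Induction medium lacking tetracycline, stripped serum | Probe or stimulus: 1.0 µM final dexamethasone stimulus | Schedule: 48 h induction, then 1 h compound, then 30 min agonist, 37 °C | Signal: Automated 10x imaging of fixed Hoechst-stained cells | Evaluation: Per-cell GR-EGFP intensity, nucleus versus surrounding cytoplasmic ring, well-averaged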
Dynein inh conf: dynein cargo transport inhibitors, GR-EGFP translocation, confirmation, imaging, high-content imaging, GR-EGFP cells. calls only at 20 µM. 69% of 1,000 active. shares compounds with Dynein cargo inh. AID 463116, 2010. 3617.4 GR-EGFP nuclear translocation imaging, dexamethasone-induced;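 active = inhibition of receptor movement into the nucleus at or above a set limit in both runs, with normal cell brightness and cell count; inconclusive = limit reached in only one run, brightness and count normal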;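 also: dexamethasone at 1 µM final in well for 30 min; nuclear minus cytoplasmic GR-EGFP mean intensity difference in channel 2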
Hits are given with their value; i = inactive; ? = inconclusive; nt = no result given; + = active, no number. Rows were chosen to be rich in hits. Some 1.5% of all compounds tested hit in one or more screens of this group.

SMILES	TbHK1 inh	b-catenin transl	MT stabilizer	Rad51 HR inh	Dynein cargo inh	Dynein inh conf
COc1cccc(NC(=O)CN(c2ccc([N+](=O)[O-])cc2)S(=O)(=O)c2ccccc2)c1	i	i	i	nt	i	nt
N#C/C(C(=O)c1ccccc1)=C1/SC=C(N)N1c1ccccc1	i	i	i	i	i	i
O=C(NC1CCCC1)C(c1ccc(F)cc1)N(Cc1ccc(F)cc1)C(=O)CCl (stereo unspecified)	i	i	i	i	-4.44	+
O=C(CSc1nc2ccccc2s1)CSc1nc2ccccc2s1	i	i	i	i	i	nt
O=[N+]([O-])c1ccccc1-c1ccc(C(=S)N2CCCC2)o1	i	i	i	i	i	nt
COc1ccc(N2CCN(C(=O)c3ccc(SC)cc3OC)CC2)cc1	i	i	i	i	i	nt
CCCCn1c(O)c(C(CC)=Nc2ccc3c(c2)CCC3)c(=O)[nH]c1=O	i	i	i	i	i	nt
Cc1cccc(CS(=O)(=O)c2nnc([C@H](Cc3ccccc3)NC(=O)OC(C)(C)C)o2)c1	i	nt	i	i	-4.92	i
COc1ccc(CN=Cc2[nH]c3ccc(Br)c(Cl)c3c2O)cc1	i	i	i	nt	-5	+
N#CC(C#N)=C1C=C2C=C(N3CCOCC3)CCC2CC1 (stereo unspecified)	i	i	i	i	-7	+
O=C(/C=C/c1cccs1)Nc1cccc(NC(=O)/C=C/c2cccs2)n1	i	i	i	i	i	nt
Cc1ccc(/C=C/C(=O)NCC2COc3ccccc3O2)o1 (stereo unspecified)	i	i	i	i	-6.6	+
O=C(NCCC1=CCCCC1)c1ccc(=O)oc1	i	i	i	i	i	nt
S=c1[nH]nc(-c2cc(-c3ccccc3)n[nH]2)n1/N=C/C(Br)=C/c1ccccc1	i	i	nt	i	-4.26	?
COc1ccc(CCn2c(C)cc(C(=O)CCl)c2C)cc1OC	i	i	i	i	-3.7	+
O=C1CCCCCC1C1(O)C(=O)Nc2ccccc21 (stereo unspecified)	i	i	i	i	i	nt
Cc1nc2c(=O)n(C)c(=O)n(C)c2nc1Cl	i	i	i	i	-6.2	+
Cc1ccc([N+](=O)[O-])cc1NC(=O)c1ccccc1	i	i	i	i	i	nt
O=C(CCl)N(CCCNC(=O)C(F)(F)F)c1ccc([N+](=O)[O-])cc1	i	i	nt	i	-5	+
COc1ccc(CN=CC2=C(O)CNC2=O)cc1	i	i	i	i	i	nt
CC(=O)Nc1ccc(-n2c(C)ccc2C)cc1	i	i	i	i	i	nt
c1ccc(Nc2ccc(-n3ccnc3)nn2)cc1	i	i	i	i	i	nt
O=C1N/C(=N\N=C\c2cccs2)SC1Cc1ccc(Cl)cc1 (stereo unspecified)	i	i	i	i	i	nt
O=c1c(Cl)c(NCCCO)cnn1-c1nc2ccccc2[nH]1	i	i	i	i	-4.2	+
C=CCN1C(=O)N/C(=C/c2ccc(N3CCOCC3)o2)C1=O	i	i	i	i	i	nt
SMILES	TbHK1 inh	b-catenin transl	MT stabilizer	Rad51 HR inh	Dynein cargo inh	Dynein inh conf
CCCCCCCOC(=O)C[N+](C)(C)CCOC1CC2CCC1(C)C2(C)C (stereo unspecified)	i	i	i	i	-4.6	i
O=C(Nc1cccc(Cl)c1)c1cccc(Oc2ccc([N+](=O)[O-])cc2Cl)c1	i	i	i	i	i	nt
N#Cc1ccc(-c2cccnc2)nc1SCC(=O)c1ccccc1	i	i	nt	i	i	i
Cc1cc(C)cc(N=Cc2[nH]c3ccc(Br)c(Cl)c3c2O)c1	i	i	31	nt	i	+
Cc1cc(C2=NNC(=NCCc3ccccc3)SC2)c(C)n1CC1CCCO1 (stereo unspecified)	i	i	i	i	i	nt
O=C(NC(=S)Nc1ccc(S(=O)(=O)Nc2nccs2)cc1)c1ccccc1F	i	i	i	i	i	nt
COc1ccc(S(=O)(=O)Nc2ccc(O)c3ccccc23)cc1	i	i	i	i	-3.7	i
CN(C)S(=O)(=O)c1ccc(NC(=O)CSc2n[nH]c(=O)n2C2CC2)cc1	i	i	i	i	i	nt
CCOC(=O)c1nc(S(C)(=O)=O)ncc1Cl	i	i	i	i	-5.1	i
S=C(Nc1ccc(Cl)cc1)c1nc2ccccc2s1	i	i	i	i	i	nt
CCn1c(NCc2ccccc2NS(=O)(=O)c2ccc(C)cc2)nc2ccccc21	i	i	i	i	i	nt
Cc1ccc(/C=C2/C(=O)ON=C2c2ccccc2)o1	i	i	nt	i	-5.97	+
CNc1ccc(/C=C2\CSc3ccccc3C2=O)cc1[N+](=O)[O-]	i	i	i	i	-4	i
CCOC(=O)c1c(C)sc2c1N(C(=O)CCl)c1cc(Cl)ccc1S2	i	i	i	i	-4	+
COc1cc(/C=N\NC(=O)C2COc3ccccc3O2)cc(OC)c1O (stereo unspecified)	i	i	nt	i	i	nt
O=S1(=O)CCC(NC(=S)SCCOc2ccccc2)C1 (stereo unspecified)	i	i	i	i	-3.9	+
CC(C)N(C(=O)COC(=O)c1ccccc1C(=O)c1ccc(Cl)c([N+](=O)[O-])c1)C(C)C	i	i	i	i	-3.6	i
C=CCS(=O)(=O)c1nc2ccccc2s1	i	i	i	i	-5.43	i
Cc1[nH]n(-c2ccc(F)cc2)c(=O)c1/C=N/c1sc2c(c1C#N)CCCC2	i	i	i	i	i	nt
Cn1c(SCC(=O)N2CCOCC2)nnc1-c1ccc(Cl)cc1Cl	i	i	i	i	i	nt
BrC(=C\c1ccccc1)/C=N/n1cnnc1	i	i	i	i	-3.7	+
COc1ccc(NC(=O)/C(Cl)=C(/Cl)S(=O)(=O)Cc2ccc(C)cc2)cn1	i	nt	i	i	-5	i
CCN1CCN(C2=CC3=CC(=C(C#N)C#N)CCC3CC2)CC1 (stereo unspecified)	i	i	i	i	-5.2	+
CCCc1cc(-n2ccnc2)n2c(nc3ccccc32)c1C#N	i	i	i	nt	i	i
N#Cc1cc(Cl)c(N2CCOCC2)cc1C#N	i	i	i	i	i	nt
Cc1ccc2nc(-c3cccc(NC(=O)c4ccco4)c3)[nH]c2c1	i	i	i	i	i	nt

Screening data deposited in PubChem BioAssay by several laboratories.
